In paper PMC4097887 (Journal of medicinal chemistry, 2008):
Marks after values point to notes of the source that are not given here. Values belong to the compound of their own block, whether it stands above or below them.

Tests used:
[1] = test system: human microvascular endothelial (HMVE) cells; assay: HMVE cell growth inhibition; format: cell-based; settings: 0.5 μM
[2] = target: T1, recombinant human small heterodimer partner (SHP) (Homo sapiens, UniProt Q15466); settings: cited from earlier work
T1 sequence (Q15466 1-257): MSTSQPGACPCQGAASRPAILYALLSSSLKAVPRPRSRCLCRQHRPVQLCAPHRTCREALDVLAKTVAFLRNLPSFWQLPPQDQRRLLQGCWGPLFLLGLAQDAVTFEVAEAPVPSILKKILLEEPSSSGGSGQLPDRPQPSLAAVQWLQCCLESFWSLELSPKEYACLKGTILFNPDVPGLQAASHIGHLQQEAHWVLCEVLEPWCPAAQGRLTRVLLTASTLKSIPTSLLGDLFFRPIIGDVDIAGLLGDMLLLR

AML animal model = settings: cited from earlier work
[3] = doses found to induce cancer cell apoptosis in vitro; cited from earlier work
[4] = test system: IGROV ovarian cancer cells; settings: at antiproliferative IC80 value, propidium iodide staining; cited from earlier work
KG-1 AML cells [5] = assay: KG-1 proliferation inhibition; format: cell-based, human
Method in brief: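 KG-1 cells in medium with 5% FBS attached overnight and were then exposed to test compound in Me2SO or to Me2SO alone (final 0.1%) for the indicated time. Cells were harvested and counted with a hemocytometer in triplicate wells. Proliferation inhibition is given as IC50 and as percent inhibition at the highest concentration tested.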

KG-1 AML cells [6] = assay: KG-1 cell apoptosis; format: cell-based, human
Method in brief: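 Cells in medium with 5% FBS attached overnight, then exposed to test compound in Me2SO or to Me2SO alone (final 0.1%). Exposure was 24 h for HL-60R and 48 h for KG-1. Apoptotic cells were scored by acridine orange staining on at least three replicates and expressed as percent apoptosis.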

[7] = test system: DU-145, MDA-MB-231 and H292 cancer cell lines; assay: Proliferation inhibition of the three solid tumor cell lines; format: cell-based, human
Method in brief: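 DU-145, MDA-MB-231 and H292 cells attached for 24 h and were then treated for 72 h with test compound in Me2SO or with vehicle alone (final Me2SO 0.1%). Medium and compound were replaced at 48 h. Viable cells were measured by tetrazolium (MTS-type) reduction in triplicate per concentration, and IC50 values were calculated from these counts.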

SMILES: CC(C)(C)c1cc(-c2ccc3cc(C(=O)O)ccc3c2)ccc1O [compound 21]
reduction of HMVE cell growth inhibition relative to 13 [1]: 7 fold

SMILES: O=C(O)c1ccc2cc(-c3ccc(O)c(C45CC6CC(CC(C6)C4)C5)c3)ccc2c1 [compound 13, 6-[3′-(1-adamantyl)-4′-hydroxyphenyl]-2-naphthoic acid]
affinity of [5,5′-3H2]AHPN for recombinant human SHP [2]: low nanomolar affinity

SMILES: O=C(O)/C=C/c1ccc(-c2ccc(O)c(C34CC5CC(CC(C5)C3)C4)c2)c(Cl)c1 [compound 1, (E)-4-[3′-(1-adamantyl)-4′-hydroxyphenyl]-3-chlorocinnamic acid]
survival in an AML animal model (AML animal model): extension of survival

SMILES: O=C(O)/C=C/c1ccc(-c2ccc(O)c(C34CC5CC(CC(C5)C3)C4)c2)cc1 [compound 15, (E)-4-[3′-(1-adamantyl)-4′-hydroxyphenyl]cinnamic acid]
adverse systemic effects in mice [3]: produced adverse systemic effects | apoptosis induced in ovarian cancer cell line [4]: 50%

SMILES: CC(=O)Nc1ccc(-c2ccc(/C=C/C(=O)O)cc2Cl)cc1C12CC3CC(CC(C3)C1)C2 [compound 2]
further reduction of KG-1 antiproliferative activity relative to 3 (KG-1 AML cells [5]; 5.0 μM): 50%

SMILES: CC(C)(C)C#Cc1cc(-c2ccc(/C=C/C(=O)O)cc2Cl)ccc1O [compound 6]
KG-1 antiproliferative activity as fraction of that of 1 (KG-1 AML cells [5]; 5.0 μM): approximately one-third

calculated IC50 values higher than those of 1, three solid tumor cell lines [7]: 10–20 fold
SMILES: O=C(O)/C=C/c1ccc(-c2ccc(O)c(C34CC5CC(CC3C5)C4)c2)c(Cl)c1 [compound 8]
KG-1 apoptotic activity as % of that exhibited by 1 (KG-1 AML cells [6]; 5.0 μM): 31% | KG-1 apoptosis at 48 h (%) (KG-1 AML cells [6]; 5.0 μM): 16 ^j % | KG-1 proliferation inhibition relative to 1 (KG-1 AML cells [5]; 5.0 μM): 1.2 fold

calculated IC50 values higher than those of 1, three solid tumor cell lines [7]: 3–4 fold
SMILES: Nc1ccc(-c2ccc(/C=C/C(=O)O)cc2Cl)cc1C12CC3CC(CC(C3)C1)C2 [compound 3]
weakening of KG-1 apoptosis induction relative to 1 (KG-1 AML cells [6]; 1.0 μM): 67% | weakening of KG-1 apoptosis induction relative to 1 (KG-1 AML cells [6]; 5.0 μM): 27% | KG-1 apoptosis at 48 h (%) (KG-1 AML cells [6]; 5.0 μM): 40 ^j % | increase of IC50 for KG-1 proliferation inhibition compared to 1 (KG-1 AML cells [5]): ~3.6 fold

SMILES: O=C(O)/C=C/c1ccc(-c2ccc(F)cc2)c(Cl)c1 [compound 5]
% inhibition of KG-1 proliferation at highest concentration evaluated (KG-1 AML cells [5]; 5 μM, 48 h): 0%

SMILES: O=C(O)c1ccc2cc(-c3cccc(C45CC6CC(CC(C6)C4)C5)c3)ccc2c1 [compound 18]
HMVE cell growth inhibition at 72 h (%) ([1]; 72 h (Table 1)): moderate
